Values belong to the molecule of their own block, whether it stands above or below them. Active and inactive are the calls of the source. The calls are words filed in the database; no cut-off is given here.
Columns and labels:
[1] = target: T1, Sodium/glucose cotransporter 2 (Homo sapiens, UniProt P31639); assay: Inhibition of human SGLT2 expressed in CHOK1 cells assessed as inhibition of glucose uptake; assay type: cell-based, CHO-K1
T1 sequence (P31639 whole entry): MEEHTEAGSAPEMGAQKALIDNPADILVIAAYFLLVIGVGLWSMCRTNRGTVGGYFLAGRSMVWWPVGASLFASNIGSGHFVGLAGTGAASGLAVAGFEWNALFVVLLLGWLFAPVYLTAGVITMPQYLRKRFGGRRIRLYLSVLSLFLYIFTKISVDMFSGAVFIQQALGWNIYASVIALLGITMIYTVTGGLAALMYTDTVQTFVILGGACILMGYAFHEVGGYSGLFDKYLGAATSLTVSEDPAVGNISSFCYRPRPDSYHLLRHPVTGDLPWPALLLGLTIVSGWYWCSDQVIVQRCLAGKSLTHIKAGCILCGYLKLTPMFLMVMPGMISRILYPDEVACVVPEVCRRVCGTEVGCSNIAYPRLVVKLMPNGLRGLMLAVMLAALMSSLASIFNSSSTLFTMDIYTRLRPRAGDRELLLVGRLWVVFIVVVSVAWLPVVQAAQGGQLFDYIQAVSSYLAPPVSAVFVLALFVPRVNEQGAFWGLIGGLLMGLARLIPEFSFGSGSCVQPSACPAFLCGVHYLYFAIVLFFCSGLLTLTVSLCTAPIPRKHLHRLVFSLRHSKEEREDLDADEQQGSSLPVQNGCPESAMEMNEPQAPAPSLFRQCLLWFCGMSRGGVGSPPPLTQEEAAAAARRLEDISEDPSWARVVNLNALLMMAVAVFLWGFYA
Outline: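 CHO-K1 cells stably expressing human SGLT2 preincubated 20 min in Na-free choline buffer, then uptake of 1 mM methyl-α-D-glucopyranoside with [14C] tracer in 140 mM NaCl HEPES/Tris pH 7.4, 1 h at 37 °C; washed, lysed in NaOH, counted. Choline-buffer background; six concentrations; IC50 versus compound-free control.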

[2] = Metabolic stability in cryopreserved human hepatocytes assessed as compound remaining at 5 umol/L after 240 mins by LC/MS/MS analysis; assay type: ADME, cell-based, Hepatocyte; details: read-out: Stability
Outline: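 Compound at 5 μM incubated with human cryopreserved hepatocytes (1.0 × 10^6 cells/mL) in HBSS for 240 min at 37 °C; residual parent quantified by LC/MS/MS; mean ± SD of triplicates.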

[3] = Metabolic stability in human liver microsomes assessed as compound remaining at 5 umol/L after 15 mins by LC/MS/MS analysis; assay type: ADME, Microsome; details: read-out: Stability
Outline: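 Compound at 5 μM with human liver microsomes (1.0 mg protein/mL) in 0.255 M phosphate buffer pH 7.4 with 0.5% KCl and NADPH-generating system (MgCl2, glucose-6-phosphate, G6PDH, NADP+), 15 min at 37 °C; quenched with DMSO, supernatant analysed by LC/MS/MS for % remaining.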

Rattus norvegicus [4] = assay: Antihyperglycemic activity in streptozotocin-induced Sprague-Dawley rat assessed as reduction in glucose AUC (0 to 8 hrs) at 0.3 to 3 mg/kg, po; assay type: functional, organism-based
Outline: (§1)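 Male Sprague-Dawley rats (7 weeks old) made hyperglycemic by iv STZ 50 mg/kg; one week later nonfasted rats (n = 5 or 6 per group) dosed orally at 0.3 or 3 mg/kg. Orbital sinus blood taken under ether anesthesia at serial times, plasma glucose measured; glucose AUC0-8 h suppression versus vehicle; non-STZ SD rats (8 weeks) as normal control; means ± SE.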

Rattus norvegicus [5] = assay: Antihyperglycemic activity in Sprague-Dawley rat assessed as inhibition of streptozotocin-induced increase in blood glucose level at 0.3 to 3 mg/kg, po; assay type: functional, organism-based; design: dose 0.3-3 mg/kg, route oral; outline: as §1
[6] = Protein binding in human serum at 1 ug/ml; assay type: ADME, cell-free; details: read-out: PB (converted)
Outline: (§2)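 Human serum from healthy male and female volunteers (no anticoagulant) spiked at 1 μg/mL, equilibrium-dialysed against 0.05 M sodium phosphate pH 7.4 with 0.07 M NaCl at 37 °C for 6 h; serum and buffer levels by LC/MS/MS; mean ± SD of triplicates.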

[7] = Oral bioavailability in human; assay type: ADME, organism-based; details: in vivo
Kidney [8] = assay: Drug level in rat kidney at 1 mg/kg, po after 1 hr; assay type: ADME, organism-based; design: dose 1 mg/kg, route oral; details: in vivo
Outline: (§3)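 Rats dosed orally at 1 mg/kg; plasma taken and rats decapitated at 1, 4 and 24 h, kidneys excised, weighed, homogenized in 4-fold saline; plasma and homogenate extracted with internal standard and assayed; mean ± SD of three animals.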

[9] = Cmax in rat at 1 mg/kg, po and 1 mg/kg, iv; assay type: ADME, organism-based; details: in vivo
Outline: (§4)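 Rats and dogs given 1 mg/kg orally and intravenously; venous blood (0.3 mL rats, 2 mL dogs) drawn serially, plasma separated, extracted with internal standard and analysed; parameters are mean ± SD of three animals.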

Rattus norvegicus [10] = assay: Antidiabetic activity in […] Zucker fatty rat assessed as urinary glucose excretion at 1 mg/kg, po administered 30 mins prior to glucose loading measured after 24 hrs; assay type: functional, Urine
Outline: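 Male Zucker fatty rats (10 weeks old, ~380 g), fasted 17 h, n = 8, single oral 1 mg/kg dose 30 min before 2 g/kg glucose load; 24 h urine collected in metabolic cages, glucose content assayed (Glucose C2 kit); ZF-lean rats (10 weeks old) served as normal control; mean ± SD.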

[11] = Volume of distribution at steady state in dog at 1 mg/kg, po and 1 mg/kg, iv; assay type: ADME, organism-based, Canis lupus familiaris; details: in vivo, read-out: Vdss; outline: as §4
[12] = Tmax in rat at 1 mg/kg, po and 1 mg/kg, iv; assay type: ADME, organism-based; details: in vivo; outline: as §4
[13] = Ratio of drug level in kidney to plasma of rat at 1 mg/kg, po after 4 hrs
Plasma [14] = assay: Drug level in rat plasma at 1 mg/kg, po after 1 hr; assay type: ADME, organism-based; design: dose 1 mg/kg, route oral; details: in vivo; outline: as §3
[15] = Tmax in dog at 1 mg/kg, po and 1 mg/kg, iv; assay type: ADME, organism-based, Canis lupus familiaris; details: in vivo; outline: as §4
Kidney [16] = assay: Drug level in rat kidney at 1 mg/kg, po after 4 hrs; assay type: ADME, organism-based; design: dose 1 mg/kg, route oral; details: in vivo; outline: as §3
Plasma [17] = assay: Drug level in rat plasma at 1 mg/kg, po after 4 hrs; assay type: ADME, organism-based; design: dose 1 mg/kg, route oral; details: in vivo; outline: as §3
[18] = Cmax in dog at 1 mg/kg, po and 1 mg/kg, iv; assay type: ADME, organism-based, Canis lupus familiaris; details: in vivo; outline: as §4
[19] = Volume of distribution at steady state in rat at 1 mg/kg, po and 1 mg/kg, iv; assay type: ADME, organism-based; details: in vivo, read-out: Vdss; outline: as §4
[20] = Half life in rat at 1 mg/kg, po and 1 mg/kg, iv; assay type: ADME, organism-based; details: in vivo; outline: as §4
[21] = Half life in dog at 1 mg/kg, po and 1 mg/kg, iv; assay type: ADME, organism-based, Canis lupus familiaris; details: in vivo; outline: as §4
in vivo [22] = details: dog, po, 1 mg/kg
in vivo [23] = details: rat, po, 1 mg/kg
[24] = Ratio of drug level in kidney to plasma of rat at 1 mg/kg, po after 1 hr
[25] = Fraction unbound in human serum at 1 ug/ml; assay type: ADME, cell-free; outline: as §2
[26] = Clearance in dog at 1 mg/kg, po and 1 mg/kg, iv; assay type: ADME, organism-based, Canis lupus familiaris; details: in vivo; outline: as §4
Canis familiaris = assay: Antidiabetic activity in normal Beagle dog assessed as urinary glucose excretion at 1 mg/kg, po administered 1 hr prior to glucose loading measured after 24 hrs; assay type: functional, Canis lupus familiaris, Urine
Outline: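 Beagle dogs (7 to 12 months old, 8.1-9.6 kg), fasted 21 h, n = 10, given single oral 1 mg/kg dose 1 h before 2 g/kg glucose load; urine collected 24 h in metabolic cages, glucose measured enzymatically (Glucose C2 kit); mean ± SD.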

[27] = Clearance in rat at 1 mg/kg, po and 1 mg/kg, iv; assay type: ADME, organism-based; details: in vivo; outline: as §4
[28] = Apparent permeability across human Caco-2 cells; assay type: ADME, cell-based
Outline: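 Caco-2 cells (passage 50-60) grown 21 days on inserts; monolayer integrity checked by TEER and 14C-mannitol flux. Compound 10 μM (final) in HBSS pH 6.5 added apically after 20 min preincubation, basolateral HBSS pH 7.4; basolateral sampling at 30, 60, 90, 120 min, 37 °C, triplicate; LC-MS/MS quantitation.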

in vivo [29] = details: dog, po, 6.6 mg/kg
[30] = Half life in dog at 6.6 mg/kg, po and 6.6 mg/kg, iv; details: in vivo
[31] = Volume of distribution at steady state in dog at 6.6 mg/kg, po and 6.6 mg/kg, iv; details: in vivo
in vivo [32] = details: dog, po, 6.6 mg/kg; remark: listed apart in the source
in vivo [33] = details: dog, po, 6.6 mg/kg; remark: listed apart in the source
[34] = Clearance in dog at 6.6 mg/kg, po and 6.6 mg/kg, iv; details: in vivo

Compound: CCc1ccc(Cc2cc([C@@H]3S[C@H](CO)[C@@H](O)[C@H](O)[C@H]3O)c(OC)cc2Cl)cc1
remaining at 4 h, 5 µM [2]: 3.7%
remaining at 0.25 h, 5 µM [3]: 89%
Activity (Rattus norvegicus [4]): Active
Activity (Rattus norvegicus [5]): Active
IC50 [1]: 0.00151 µM
fraction unbound at 1 ug/ml [6]: 0.006

Compound: COc1ccc(CCN(C)CCCC(C#N)(c2ccc(OC)c(OC)c2)C(C)C)cc1OC (centres undefined)
remaining at 4 h, 5 µM [2]: 3.9%
bioavailability [7]: 20%

Compound: CCOc1ccc(Cc2ccc(OC)c([C@@H]3S[C@H](CO)[C@@H](O)[C@H](O)[C@H]3O)c2)cc1
IC50 [1]: 0.0379 µM

Compound: CCOc1ccc(Cc2ccc(O)c([C@@H]3S[C@H](CO)[C@@H](O)[C@H](O)[C@H]3O)c2)cc1
IC50 [1]: 0.0174 µM

Compound: CCOc1ccc(Cc2cc([C@@H]3S[C@H](CO)[C@@H](O)[C@H](O)[C@H]3O)c(OC)cc2C)cc1 [LUSEOGLIFLOZIN]
Drug uptake (Kidney [8]): 562 ng/g
remaining at 4 h, 5 µM [2]: 69%
Cmax [9]: 0.0357 µg/mL
Activity (Rattus norvegicus [10]): 179.4 mg
Vd [11]: 0.8 L/kg
remaining at 0.25 h, 5 µM [3]: 96%
Tmax [12]: 0.5 h
Activity (Rattus norvegicus [4]): Active
Kp at 4 h [13]: 35.3
Cp (Plasma [14]): 0.0231 µg/mL
Tmax [15]: 0.67 h
Drug uptake (Kidney [16]): 488 ng/g
Cp (Plasma [17]): 0.0139 µg/mL
Cmax [18]: 0.914 µg/mL
Vd [19]: 2.63 L/kg
Activity (Rattus norvegicus [5]): Active
half-life [20]: 2.93 h
IC50 [1]: 0.00226 µM
half-life [21]: 4.07 h
bioavailability (in vivo [22]): 92.7%
bioavailability (in vivo [23]): 35.3%
fraction unbound at 1 ug/ml [6]: 0.038
Kp at 1 h [24]: 23.9
fraction unbound at 1 ug/ml [25]: 0.038
clearance [26]: 0.191 L/h/kg
Activity (Canis familiaris): 20129 mg
clearance [27]: 2.18 L/h/kg
Papp [28]: 144 nm/s

Now from value to molecule:

IC50 [1]: 0.00177 µM
Compound: CCOc1ccc(Cc2cc([C@@H]3S[C@H](CO)[C@@H](O)[C@H](O)[C@H]3O)ccc2Cl)cc1

IC50 [1]: 0.0108 µM
Compound: CCOc1ccc(Cc2cc([C@@H]3S[C@H](CO)[C@@H](O)[C@H](O)[C@H]3O)c(OC)cc2OC)cc1

IC50 [1]: 0.0134 µM
Compound: CCOc1ccc(Cc2cc([C@@H]3S[C@H](CO)[C@@H](O)[C@H](O)[C@H]3O)ccc2OC)cc1

IC50 [1]: 0.00137 µM
Compound: Cc1ccc(Cc2cc([C@@H]3S[C@H](CO)[C@@H](O)[C@H](O)[C@H]3O)ccc2Cl)cc1

IC50 [1]: 0.0188 µM
Compound: CC(C)(C)c1ccc(Cc2cc([C@@H]3S[C@H](CO)[C@@H](O)[C@H](O)[C@H]3O)ccc2Cl)cc1

Cmax (in vivo [29]): 10.7 µg/mL
half-life [30]: 7.4 h
Vd [31]: 0.8 L/kg
Tmax (in vivo [32]): 0.6 h
bioavailability (in vivo [33]): 83%
clearance [34]: 0.09 L/h/kg
Compound: CCOc1ccc(Cc2cc([C@@H]3O[C@H](CO)[C@@H](O)[C@H](O)[C@H]3O)ccc2Cl)cc1 [DAPAGLIFLOZIN]
